Series [1] deals with Norovirus. Nature of the series: Antiviral activity against human Norovirus. Type of series: functional.
Series [2] has as its system Norovirus. Nature of the series: Antiviral activity against human Norovirus infected in BJAB cells assessed as reduction in viral replication incubated for 3 days by qRT-PCR analysi. Type of series: functional, cell-based. Conditions: 72 h. On the technique in general: Real-time PCR tracks product formation cycle by cycle.
The nature of series [3]: Antiviral activity against murine Norovirus infected in mouse RAW264.7 cells assessed as reduction in virus-induced cytopathic effect incubated for 3 days by MTS assay. Type of series: functional, cell-based. The conditions noted are these: RAW264.7, 72 h. In short, it runs like this: (§1)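 RAW 264.7 cells (1 × 10⁴/well) infected with MNV-1.CW1 at MOI 0.001 alongside a compound dilution series (0.023–50 or 100 µg/mL; 8 concentrations). Incubated 3 days until CPE was complete in untreated infected wells. MTS/PMS added, OD read at 498 nm after 2 h. %CPE reduction taken against uninfected and infected untreated controls; EC₅₀ is 50% protection from CPE.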
On the technique in general: Damage to the host cells serves as the signal in cytopathic effect assays.

A short description of series [4]: Antiviral activity against murine Norovirus infected in mouse RAW264.7 cells assessed as reduction in virus-induced cytopathic effect incubated for 72 hrs by MTS assay. Type of series: functional, cell-based. Conditions: RAW264.7, 72 h. In short, it runs like this:
as §1

A short description of series [5]: Cytotoxicity against mouse RAW264.7 cells assessed as reduction in cell viability incubated for 3 days by MTS assay. Type of series: cell-based. The conditions noted are these: time 3 day. In short, it runs like this:
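Uninfected RAW 264.7 cells were exposed for 3 days to the same compound concentrations used in the MNV assay, then MTS read-out. Viability was expressed as % of untreated cells, and CC₅₀ is the concentration that reduced viable cells by 50%.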
In general terms: Tetrazolium assays rely on reduction of a dye to a coloured formazan, in cell work by metabolically active cells.

Series [6] in a line: Selectivity index, ratio of CC50 for mouse RAW264.7 cells to EC50 for antiviral activity against murine Norovirus infected in mouse RAW264.7 cells. Format: toxicity, cell-based. The conditions noted are these: read-out: Ratio CC50/EC50. In short, it runs like this:
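Ratio of CC₅₀ (MTS, uninfected RAW 264.7, 3 days) to EC₅₀ (MNV CPE-reduction MTS assay in RAW 264.7, 3 days), calculated as CC₅₀/EC₅₀.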

A short description of series [7]: Inhibition of human Norovirus RNA-dependent RNA polymerase assessed as decrease in GTP incorporation incubated for 10 mins by scintillation counting method.
Series [8] in a line: Inhibition of mouse Norovirus RNA-dependent RNA polymerase assessed as decrease in GTP incorporation incubated for 10 mins by scintillation counting method.
Series [9] concerns Norovirus. Nature of the series: Antiviral activity against human Norovirus GI.1 infected in human HGT-1 cells assessed as reduction in virus replication incubated for 72 hrs by qRT-PCR analysis. Type of series: functional, cell-based. The conditions noted are these: GI.1, HGT-1, 72 h. In short, it runs like this: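 HGT-1 cells stably carrying the GI.1 HuNoV replicon were seeded at 5,000/well in complete DMEM without G418. Serial compound dilutions were added after 24 h, followed by 72 h incubation and a PBS wash. Intracellular replicon RNA was quantified by qRT-PCR, normalised to β-actin by the Pfaffl method with per-run efficiencies. EC₅₀ is 50% reduction of relative replicon RNA.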

Series [10] can be described thus: Inhibition of recombinant Norovirus GII.4 C-terminal His6-tagged RNA-dependent RNA polymerase in Escherichia coli assessed as decrease in GTP incorporation incubated for 10 mins by scintillation counting method.
Series [11] is described as follows: Antiviral activity against murine Norovirus GV.1 infected in mouse RAW264.7 cells assessed as reduction in plaque formation incubated for 48 hrs by qRT-PCR analysis. Type of series: functional, cell-based. Conditions: GV.1, RAW264.7, 48 h.

The results in this text go back to ChEMBL document CHEMBL4680252, “Anti-norovirus activity of C7-modified 4-amino-pyrrolo[2,1-f][1,2,4]triazine C-nucleosides” (Eur J Med Chem, 2020).

Molecules are shown by their SMILES.

Broadly, the EC50 is the concentration needed to bring the measured effect to its halfway point. One may read the CC50 as the concentration at which the toxic effect on the cells reaches its halfway point. Broadly, the IC50 is the concentration at which inhibition is half-maximal.

For `C[C@@]1(O)[C@H](O)[C@@H](CO)O[C@H]1n1ccc(N)nc1=O`, the EC50 in [1] worked out at 8.2 µM; in series [2], 300 nM; in [3], 2000 nM.

As for `Nc1ncnn2c([C@H]3O[C@@H](CO)[C@H](O)[C@@H]3O)ccc12`, the EC50 in series [4] was above 100000 nM. Besides, the CC50 at 72 h in [5] was above 100000 nM.

For `C[C@@]1(F)[C@H](O)[C@@H](CO)O[C@H]1n1ccc(N)nc1=O`, the midpoint of the response in series [1], the EC50, lay at 3.2 µM.

Regarding `C[C@@]1(O)[C@H](O)[C@@H](CO)O[C@H]1c1ccc2c(N)ncnn12`, the EC50 in series [4] came to 11100 nM. Also, the selectivity ratio in series [6] came to 2. Besides, in series [5], the CC50 at 72 h was 23700 nM.

For `Cc1ccc(C(=O)Nc2ccc(S(=O)(=O)O)c3cc(S(=O)(=O)O)cc(S(=O)(=O)O)c23)cc1NC(=O)c1cccc(NC(=O)Nc2cccc(C(=O)Nc3cc(C(=O)Nc4ccc(S(=O)(=O)O)c5cc(S(=O)(=O)O)cc(S(=O)(=O)O)c45)ccc3C)c2)c1` [SURAMIN], the IC50 was 25 nM in series [7] and 70 nM in series [8].

Consider `Nc1ncnn2c([C@@H]3O[C@H](CO)[C@@H](O)[C@H]3O)cc(I)c12`, for which the EC50 in series [4] was 35 nM; in [9] it was above 10 µM. Also, the selectivity ratio in series [6] is 22. Moreover, the CC50 at 72 h in [5] is 780 nM.

Consider `O=C(O)c1[nH]nnc1-c1ccccc1`, for which the IC50 in series [10] amounted to 9.2 µM. In [11], the EC50 is 34.5 µM.

As to `Cc1nc(-c2ccccc2)sc1C(=O)Nc1sc2c(c1C#N)CCC2`, in [10], the IC50 worked out at 5 µM. Also, the 50% effective concentration (EC50) in [11] was found to be 4.8 µM.

On to `Nc1ncnn2c([C@@H]3O[C@H](CO)[C@@H](O)[C@H]3O)ccc12`, for which the figures for the concentration for a half-maximal effect (EC50) in [4] and in series [9] were 7 nM and 0.015 µM, respectively. Also, in series [6], the selectivity ratio amounted to 20. Further, the CC50 at 72 h in [5] is 140 nM.

Consider `O=C(Nc1cccc(C(=O)Nc2ccc(S(=O)(=O)O)c3cc(S(=O)(=O)O)cc(S(=O)(=O)O)c23)c1)Nc1cccc(C(=O)Nc2ccc(S(=O)(=O)O)c3cc(S(=O)(=O)O)cc(S(=O)(=O)O)c23)c1`, for which the IC50 is 71 nM in [7] and 200 nM in series [8].

Regarding `Nc1ncnn2c([C@@H]3O[C@H](CO)[C@@H](O)[C@H]3O)cc(Cl)c12`, the values for the EC50 in series [4] and in series [9] were 7 nM and above 10 µM, respectively. Further, the selectivity ratio in series [6] is above 1. Further, the CC50 at 72 h in series [5] is above 10 nM.

Consider `Nc1ncnc2c1c(Cl)cn2[C@@H]1O[C@H](CO)[C@@H](O)[C@H]1O`, for which, in series [4], the EC50 was above 2000 nM. For the same compound, the CC50 at 72 h in series [5] came out at 2530 nM.

For the compound `C[C@@]1(O)[C@H](O)[C@@H](CO)O[C@H]1c1cc(Cl)c2c(N)ncnn12`, in series [4], the EC50 was above 4000 nM. The CC50 at 72 h in series [5] came out at 4780 nM.

`NC(=O)c1ncn([C@@H]2O[C@H](CO)[C@@H](O)[C@H]2O)n1` [RIBAVIRIN] returned an EC50 in [1] of 43 µM.

On to `Nc1ncnn2c([C@H]3O[C@@H](CO)[C@H](O)[C@@H]3O)cc(Cl)c12`, for which the EC50 in series [4] is above 100000 nM. Further, the CC50 at 72 h in series [5] was above 100000 nM.

Take `Nc1ncnn2c([C@@H]3O[C@H](CO)[C@@H](O)[C@H]3O)cc(Br)c12`: the values for the EC50 in [4] and in series [9] were 24 nM and above 10 µM, respectively. The selectivity ratio in series [6] came to 19. In addition, in series [5], the CC50 at 72 h stood at 450 nM.

On to `C[C@H](NP(=O)(N[C@@H](C)C(=O)OCc1ccccc1)OC[C@H]1O[C@@H](c2cc(Cl)c3c(N)ncnn23)[C@H](O)[C@@H]1O)C(=O)OCc1ccccc1`, for which the EC50 in [4] is above 10000 nM. Also, the CC50 at 72 h in series [5] was above 10000 nM.
